Results published in ChEMBL document CHEMBL5705902, “Role of G Protein-Coupled Receptor Kinases 2 and 3 in μ-Opioid Receptor Desensitization and Internalization” (Mol Pharmacol, 2015).
The source made the active and inactive calls. No cut-off for these calls is given here.

Experiments:
[1] = target: Mitogen-activated protein kinase 14 (Homo sapiens) (UniProt Q16539); assay: Inhibition of human p38a MAPK assessed as remaining activity at 1 uM in presence of 32ATP relative to control
Method in brief: (§1)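 Express panel of 52 purified human kinases run in vitro. Kinase activity was measured directly by a radioactive filter-binding assay with ³²ATP, at ATP levels at or below each kinase's calculated Km for ATP. The compound was tested at 1 μM. Each assay was run in duplicate, and activity is given as the mean percentage (with S.D.) of activity without inhibitor.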

[2] = target: Mu-type opioid receptor (Rattus norvegicus) (UniProt P33535); assay: Inhibition of MOPr desensitization in wistar rat LC neuron cells assessed as reduction in the Met-Enk induced desensitization incubated for 15 mins before; format: functional, cell-based; settings: dose 3-30 µM
Method in brief: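 Whole-cell patch clamp of GIRK currents in locus coeruleus slices from male Wistar rats (5–8 weeks). Inhibitor was given at least 15 min before and during the agonist, all drugs by superfusion. Percent desensitization was taken over 10 min of opioid agonist application. Met-Enk n = 5, endomorphin-2 n = 6; ANOVA.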
Target sequence in this assay (P33535 whole entry, the tested form may be a part): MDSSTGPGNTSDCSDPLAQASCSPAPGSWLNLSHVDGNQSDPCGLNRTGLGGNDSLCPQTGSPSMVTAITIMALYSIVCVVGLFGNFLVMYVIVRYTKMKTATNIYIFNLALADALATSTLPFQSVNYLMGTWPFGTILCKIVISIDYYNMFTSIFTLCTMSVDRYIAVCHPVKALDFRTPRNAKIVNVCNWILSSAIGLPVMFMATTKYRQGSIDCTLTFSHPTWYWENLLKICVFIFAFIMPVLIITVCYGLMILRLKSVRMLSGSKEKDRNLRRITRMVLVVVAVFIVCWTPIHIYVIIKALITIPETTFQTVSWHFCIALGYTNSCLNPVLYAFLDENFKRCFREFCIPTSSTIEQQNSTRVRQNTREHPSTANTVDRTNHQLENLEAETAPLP

[3] = target: Ephrin type-A receptor 2 (Homo sapiens) (UniProt P29317); assay: Inhibition of human EPHA2 assessed as remaining activity at 1 uM in presence of 32ATP relative to control; method in brief: as §1
[4] = target: Protein kinase C (PKC) (Homo sapiens) (UniProt O94806+P41743+P17252+P05129+Q05655+P05771+Q05513+Q02156+P24723+Q15139+Q04759); assay: Inhibition of PKC (unknown origin) at 1 uM in presence of 32ATP relative to control; format: protein assay
Method in brief: (§2)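 Express screen of 52 purified human kinases run as a radioactive filter-binding assay with 32ATP, at 1 μM inhibitor. ATP was at or below each kinase's calculated Km. Activity is given as percent of the activity without inhibitor. Run in duplicate; mean with S.D.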

[5] = target: Mitogen-activated protein kinase kinase kinase 7 (Homo sapiens) (UniProt O43318); assay: Inhibition of human TAK1 assessed as remaining activity at 1 uM in presence of 32ATP relative to control; method in brief: as §1
[6] = target: Mu-type opioid receptor (Rattus norvegicus) (UniProt P33535); assay: Inhibition of MOPr desensitization in wistar rat LC neuron cells assessed as reduction in the DAMGO induced desensitization at 30 uM incubated for 15 mins before in the presence of GF109203X; format: functional, cell-based
Target sequence in this assay (P33535 whole entry, the tested form may be a part): as above

[7] = target: Serine/threonine-protein kinase STK11 (Homo sapiens) (UniProt Q15831); assay: Inhibition of human LKB1 assessed as remaining activity at 1 uM in presence of 32ATP relative to control; method in brief: as §1
[8] = target: Mu-type opioid receptor (Rattus norvegicus) (UniProt P33535); assay: Inhibition of HA-tagged rat MOPr in HEK293 cells assessed as prevention in DAMGO induced MOPr phosphorylation at Thr376 level at 30 uM preincubated for 30 mins by western blot analysis; format: functional, cell-based
Target sequence in this assay (P33535 whole entry, the tested form may be a part): as above

[9] = target: c-Jun N-terminal kinase, JNK (Homo sapiens) (UniProt P45983+P53779+P45984); assay: Inhibition of JNK (unknown origin) at 1 uM in presence of 32ATP relative to control; format: protein assay; method in brief: as §2
[10] = target: Casein kinase I isoform delta (Homo sapiens) (UniProt P48730); assay: Inhibition of human CK1delta assessed as remaining activity at 1 uM in presence of 32ATP relative to control; method in brief: as §2
[11] = target: Tyrosine-protein kinase JAK2 (Homo sapiens) (UniProt O60674); assay: Inhibition of human JAK2 assessed as remaining activity at 1 uM in presence of 32ATP relative to control; method in brief: as §1
[12] = target: Mu-type opioid receptor (Rattus norvegicus) (UniProt P33535); assay: Inhibition of MOPr desensitization (unknown origin) assessed as reduction in the morphine induced desensitization at 3 to 30 uM incubated for 15 mins; settings: dose 3-30 µM
Target sequence in this assay (P33535 whole entry, looked up, the tested form may be a part): as the sequence (P33535 whole entry, the tested form may be a part) above

[13] = target: Mitogen-activated protein kinase 3 (Homo sapiens) (UniProt P27361); assay: Inhibition of human ERK1 assessed as remaining activity at 1 uM in presence of 32ATP relative to control; method in brief: as §1
[14] = target: Mu-type opioid receptor (Rattus norvegicus) (UniProt P33535); assay: Inhibition of MOPr desensitization (unknown origin) assessed as reduction in the DAMGO induced desensitization at 3 to 30 uM incubated for 15 mins; settings: dose 3-30 µM
Target sequence in this assay (P33535 whole entry, looked up, the tested form may be a part): as the sequence (P33535 whole entry, the tested form may be a part) above

[15] = target: Mitogen-activated protein kinase 8 (Homo sapiens) (UniProt P45983); assay: Inhibition of human JNK1 assessed as remaining activity at 1 uM in presence of 32ATP relative to control; method in brief: as §1
[16] = target: Receptor-interacting serine/threonine-protein kinase 2 (Homo sapiens) (UniProt O43353); assay: Inhibition of human RIPK2 assessed as remaining activity at 1 uM in presence of 32ATP relative to control; method in brief: as §1
[17] = target: Interleukin-1 receptor-associated kinase 4 (Homo sapiens) (UniProt Q9NWZ3); assay: Inhibition of human IRAK4 assessed as remaining activity at 1 uM in presence of 32ATP relative to control; method in brief: as §1
[18] = target: MAP/microtubule affinity-regulating kinase 3 (Homo sapiens) (UniProt P27448); assay: Inhibition of human MARK3 assessed as remaining activity at 1 uM in presence of 32ATP relative to control; method in brief: as §1
[19] = target: Serine/threonine-protein kinase Chk2 (Homo sapiens) (UniProt O96017); assay: Inhibition of human CHK2 assessed as remaining activity at 1 uM in presence of 32ATP relative to control; method in brief: as §2
[20] = target: Receptor tyrosine-protein kinase erbB-4 (Homo sapiens) (UniProt Q15303); assay: Inhibition of human HER4 assessed as remaining activity at 1 uM in presence of 32ATP relative to control; method in brief: as §1
[21] = target: Mitogen-activated protein kinase kinase kinase 11 (Homo sapiens) (UniProt Q16584); assay: Inhibition of human MLK3 assessed as remaining activity at 1 uM in presence of 32ATP relative to control; method in brief: as §1
[22] = target: Homeodomain-interacting protein kinase 2 (Homo sapiens) (UniProt Q9H2X6); assay: Inhibition of human HIPK2 assessed as remaining activity at 1 uM in presence of 32ATP relative to control; method in brief: as §1
[23] = target: Tyrosine-protein kinase SYK (Homo sapiens) (UniProt P43405); assay: Inhibition of human SYK assessed as remaining activity at 1 uM in presence of 32ATP relative to control; method in brief: as §1
[24] = target: Dual specificity mitogen-activated protein kinase kinase 1 (Homo sapiens) (UniProt Q02750); assay: Inhibition of human MKK1 assessed as remaining activity at 1 uM in presence of 32ATP relative to control; method in brief: as §1
[25] = target: Mu-type opioid receptor (Rattus norvegicus) (UniProt P33535); assay: Inhibition of MOPr desensitization in wistar rat LC neuron cells assessed as reduction in the morphine induced desensitization at 30 uM incubated for 15 mins; format: functional, cell-based
Target sequence in this assay (P33535 whole entry, the tested form may be a part): as above

[26] = target: Mu-type opioid receptor (Rattus norvegicus) (UniProt P33535); assay: Inhibition of HA-tagged rat MOPr in HEK293 cells assessed as DAMGO induced MOPr phosphorylation at Ser375 level at 3 uM preincubated for 30 mins by western blot analysis; format: functional, cell-based
Method in brief: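 Serum-starved HEK 293 cells stably expressing HA-rat MOPr were pretreated with inhibitor for 30 min, then DAMGO 10 μM for 5 min. Receptor was enriched on WGA-agarose overnight at 4°C and blotted for pSer375. Densitometry was done in duplicate and normalized to total HA-MOPr; n = 3.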
Target sequence in this assay (P33535 whole entry, the tested form may be a part): as above

Ephrin type-A receptor 2 (Homo sapiens), sequence (P29317 whole entry): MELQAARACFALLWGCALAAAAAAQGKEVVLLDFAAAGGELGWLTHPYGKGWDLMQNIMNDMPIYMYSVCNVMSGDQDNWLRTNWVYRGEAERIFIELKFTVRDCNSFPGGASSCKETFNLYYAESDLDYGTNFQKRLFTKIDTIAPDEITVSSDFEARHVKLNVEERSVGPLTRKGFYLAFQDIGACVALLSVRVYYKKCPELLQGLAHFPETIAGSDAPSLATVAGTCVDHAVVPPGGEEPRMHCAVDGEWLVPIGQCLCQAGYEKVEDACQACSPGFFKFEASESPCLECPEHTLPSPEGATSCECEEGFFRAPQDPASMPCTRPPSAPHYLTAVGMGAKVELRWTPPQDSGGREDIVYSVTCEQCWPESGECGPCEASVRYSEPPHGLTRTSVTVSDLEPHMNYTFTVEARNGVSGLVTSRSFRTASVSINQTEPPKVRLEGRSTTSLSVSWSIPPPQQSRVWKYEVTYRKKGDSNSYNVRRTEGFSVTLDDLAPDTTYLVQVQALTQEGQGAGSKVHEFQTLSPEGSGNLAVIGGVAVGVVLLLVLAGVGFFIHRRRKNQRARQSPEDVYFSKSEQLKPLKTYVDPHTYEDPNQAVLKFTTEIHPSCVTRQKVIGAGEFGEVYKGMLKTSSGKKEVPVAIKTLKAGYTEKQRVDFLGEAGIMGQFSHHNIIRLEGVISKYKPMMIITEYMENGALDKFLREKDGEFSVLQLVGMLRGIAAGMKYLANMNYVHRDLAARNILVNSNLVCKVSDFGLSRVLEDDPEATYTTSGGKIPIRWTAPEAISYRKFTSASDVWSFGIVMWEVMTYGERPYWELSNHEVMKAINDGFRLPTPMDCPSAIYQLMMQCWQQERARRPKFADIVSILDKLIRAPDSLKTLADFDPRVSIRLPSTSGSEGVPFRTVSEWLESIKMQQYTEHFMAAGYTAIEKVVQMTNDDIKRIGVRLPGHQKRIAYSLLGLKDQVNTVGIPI
Homeodomain-interacting protein kinase 2 (Homo sapiens), sequence (Q9H2X6 whole entry, looked up): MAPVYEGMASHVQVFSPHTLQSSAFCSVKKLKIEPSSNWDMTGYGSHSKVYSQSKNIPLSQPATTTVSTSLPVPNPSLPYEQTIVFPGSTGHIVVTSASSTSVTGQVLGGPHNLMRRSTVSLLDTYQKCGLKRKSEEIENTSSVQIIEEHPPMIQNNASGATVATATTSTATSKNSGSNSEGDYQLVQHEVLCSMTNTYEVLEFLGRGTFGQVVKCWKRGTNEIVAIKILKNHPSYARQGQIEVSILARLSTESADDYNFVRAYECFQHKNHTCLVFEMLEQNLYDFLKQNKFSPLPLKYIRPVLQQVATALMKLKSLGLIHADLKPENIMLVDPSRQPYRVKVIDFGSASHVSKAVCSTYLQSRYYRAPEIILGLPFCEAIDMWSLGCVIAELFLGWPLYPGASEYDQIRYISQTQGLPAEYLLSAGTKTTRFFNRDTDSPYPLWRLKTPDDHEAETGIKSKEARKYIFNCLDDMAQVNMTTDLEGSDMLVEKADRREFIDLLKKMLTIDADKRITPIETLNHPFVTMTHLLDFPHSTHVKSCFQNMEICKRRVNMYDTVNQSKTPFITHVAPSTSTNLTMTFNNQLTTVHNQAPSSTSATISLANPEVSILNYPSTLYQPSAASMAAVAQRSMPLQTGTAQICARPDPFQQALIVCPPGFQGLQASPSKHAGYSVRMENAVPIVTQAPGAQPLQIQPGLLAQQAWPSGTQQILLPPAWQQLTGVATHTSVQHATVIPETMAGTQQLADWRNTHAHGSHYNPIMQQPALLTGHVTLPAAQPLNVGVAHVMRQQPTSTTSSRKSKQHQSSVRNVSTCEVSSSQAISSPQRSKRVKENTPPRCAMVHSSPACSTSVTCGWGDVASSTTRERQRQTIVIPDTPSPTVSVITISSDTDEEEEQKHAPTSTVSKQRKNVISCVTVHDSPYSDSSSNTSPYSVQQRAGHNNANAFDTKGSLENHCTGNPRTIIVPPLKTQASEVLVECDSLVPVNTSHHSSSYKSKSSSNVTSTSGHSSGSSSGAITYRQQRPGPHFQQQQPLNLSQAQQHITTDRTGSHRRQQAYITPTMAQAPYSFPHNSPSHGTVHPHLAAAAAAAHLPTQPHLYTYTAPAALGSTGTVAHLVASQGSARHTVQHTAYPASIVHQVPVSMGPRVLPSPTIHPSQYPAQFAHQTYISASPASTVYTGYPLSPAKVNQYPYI
Mitogen-activated protein kinase 14 (Homo sapiens), sequence (Q16539 whole entry): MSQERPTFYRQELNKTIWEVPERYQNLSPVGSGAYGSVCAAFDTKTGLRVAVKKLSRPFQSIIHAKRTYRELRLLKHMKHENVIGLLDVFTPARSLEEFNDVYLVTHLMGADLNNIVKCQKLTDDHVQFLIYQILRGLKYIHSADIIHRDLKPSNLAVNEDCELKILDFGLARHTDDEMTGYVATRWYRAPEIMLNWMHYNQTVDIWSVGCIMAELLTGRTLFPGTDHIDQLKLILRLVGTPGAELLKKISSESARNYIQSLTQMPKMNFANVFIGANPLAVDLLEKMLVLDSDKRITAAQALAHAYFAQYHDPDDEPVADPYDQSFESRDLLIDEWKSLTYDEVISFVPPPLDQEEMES
Serine/threonine-protein kinase STK11 (Homo sapiens), sequence (Q15831 whole entry): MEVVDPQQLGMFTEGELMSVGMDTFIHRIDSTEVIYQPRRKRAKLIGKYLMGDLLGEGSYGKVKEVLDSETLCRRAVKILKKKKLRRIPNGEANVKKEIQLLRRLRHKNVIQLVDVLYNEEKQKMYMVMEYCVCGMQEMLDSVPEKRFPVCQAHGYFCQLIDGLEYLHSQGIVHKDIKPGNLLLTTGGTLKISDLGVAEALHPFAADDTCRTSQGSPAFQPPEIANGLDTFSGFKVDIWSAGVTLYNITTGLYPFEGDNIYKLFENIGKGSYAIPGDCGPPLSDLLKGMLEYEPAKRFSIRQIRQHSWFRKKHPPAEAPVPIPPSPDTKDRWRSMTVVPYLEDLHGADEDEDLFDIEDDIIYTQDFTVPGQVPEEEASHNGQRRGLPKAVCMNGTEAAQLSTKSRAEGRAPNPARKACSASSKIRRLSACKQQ
Serine/threonine-protein kinase Chk2 (Homo sapiens), sequence (O96017 whole entry): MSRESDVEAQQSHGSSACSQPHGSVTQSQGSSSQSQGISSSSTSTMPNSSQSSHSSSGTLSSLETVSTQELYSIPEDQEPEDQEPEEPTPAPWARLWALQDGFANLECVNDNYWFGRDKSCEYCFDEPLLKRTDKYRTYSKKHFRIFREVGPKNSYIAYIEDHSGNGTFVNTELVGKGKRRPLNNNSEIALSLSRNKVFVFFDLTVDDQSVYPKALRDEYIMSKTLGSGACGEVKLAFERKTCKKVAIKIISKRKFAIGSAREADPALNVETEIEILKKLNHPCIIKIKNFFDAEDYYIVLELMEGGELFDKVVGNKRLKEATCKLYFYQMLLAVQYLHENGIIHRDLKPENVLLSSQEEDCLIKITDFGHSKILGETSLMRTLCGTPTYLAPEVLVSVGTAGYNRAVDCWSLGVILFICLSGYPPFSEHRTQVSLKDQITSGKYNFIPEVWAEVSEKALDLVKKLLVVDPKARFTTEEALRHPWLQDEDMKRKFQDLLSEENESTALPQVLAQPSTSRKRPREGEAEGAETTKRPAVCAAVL
Mitogen-activated protein kinase 3 (Homo sapiens), sequence (P27361 whole entry): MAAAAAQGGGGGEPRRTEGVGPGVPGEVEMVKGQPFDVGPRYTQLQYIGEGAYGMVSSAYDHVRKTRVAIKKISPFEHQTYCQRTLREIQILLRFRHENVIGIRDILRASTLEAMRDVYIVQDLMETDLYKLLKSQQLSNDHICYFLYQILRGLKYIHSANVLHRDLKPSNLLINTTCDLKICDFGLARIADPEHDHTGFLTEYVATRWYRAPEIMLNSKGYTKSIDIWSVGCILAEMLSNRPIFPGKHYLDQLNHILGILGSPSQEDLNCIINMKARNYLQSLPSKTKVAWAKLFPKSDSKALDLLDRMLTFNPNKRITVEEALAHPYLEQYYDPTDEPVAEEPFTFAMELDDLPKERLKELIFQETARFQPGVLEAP

**Q.** What does the source list for `Cn1c(CNc2cccc(C(=O)NCc3ccccc3C(F)(F)F)c2)nnc1-c1ccncc1`?
**A.** Activity [1]: 101%; inhibition [2]: Dose-Dependent Effect; Activity [3]: 85%; inhibition [4]: < 20%; Activity [5]: 113%; inhibition [6]: inactive; Activity [7]: 91%; inhibition [8]: Active; inhibition [9]: < 20%; Activity [10]: 86%; Activity [11]: 94%; inhibition [12]: Active; Activity [13]: 83%; inhibition [14]: Active; Activity [15]: 93%; Activity [16]: 93%; Activity [17]: 96%; Activity [18]: 92%; Activity [19]: 79%; Activity [20]: 86%; Activity [21]: 86%; Activity [22]: 103%; Activity [23]: 103%; Activity [24]: 88%; inhibition [25]: Active; inhibition [26]: Active
